Screens deposited in PubChem BioAssay by several laboratories.
b-catenin transl: beta-catenin nuclear translocation modulation. HeLa beta-catenin nuclear translocation, immunofluorescence imaging. 190,000 tested, 0.3% active. nuclear translocation activity, % at 5 µM;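 active = nuclear translocation activity above 50% at 5 µM, with a well cell count of 50 or more; inconclusive = wells under 50 cells across six images, flagged as toxic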;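 note: per-cell ratio of nuclear to cytoplasmic median beta-catenin stain intensity; plate controls were DMSO negative control for no effect and GSK-3 inhibitor IX positive control for full effect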
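Test system: HeLa cells, endogenous beta-catenin; Compound: single 5 µM dose plus 0.02–20 µM confirmation series; Times: compound exposure 24 h at 37°C; Signal: fluorescence imaging of beta-catenin antibody stain plus DAPI; Read-out: % activation, nuclear-to-cytoplasmic median beta-catenin signal ratio per cell.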
MT stabilizer: microtubule stabilization, imaging screen; HeLa tubulin immunostaining HCS, 24 h; share of cells brighter than vehicle mean+2SD; % tubulin-high responders, % at 10 µM; 200,000 tested, 0.83% active; AID 2205;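 active = plate Z-score above 3 for both tubulin-high and condensed-nucleus cell shares, with cell loss under 80%, at 10 µM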;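 note: anti alpha tubulin signal scored within the nucleus-defined area of each cell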
ROMK mod: human ROMK K+ channel modulation, primary screen; Tet-inducible ROMK, thallium flux fluorescence; actives lie on both sides; B-score at 10 µM; 130,000 tested, 2% active;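 active = signal ratio slope over the read window, or its plate-corrected B-score, at least 3 SD from the plate mean, either direction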;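 note: B-score of the F/F0 ratio slope over 7 to 12 s after thallium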
Target sequence (P48048 whole entry, looked up): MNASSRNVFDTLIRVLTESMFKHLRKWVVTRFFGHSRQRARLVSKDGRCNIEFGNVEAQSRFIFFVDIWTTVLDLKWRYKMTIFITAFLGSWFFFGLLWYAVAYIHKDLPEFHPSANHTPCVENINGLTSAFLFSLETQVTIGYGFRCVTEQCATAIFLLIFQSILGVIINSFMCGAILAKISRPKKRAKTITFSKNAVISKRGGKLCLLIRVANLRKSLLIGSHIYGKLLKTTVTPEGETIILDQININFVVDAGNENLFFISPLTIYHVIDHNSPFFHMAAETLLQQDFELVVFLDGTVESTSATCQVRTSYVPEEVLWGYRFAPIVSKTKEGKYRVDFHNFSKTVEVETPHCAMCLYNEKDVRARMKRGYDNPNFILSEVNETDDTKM
ROMK hit retest: retested hit modulating human ROMK potassium channel; shares compounds with ROMK mod; AID 1917; 3,000 tested, 54% active; normalized thallium flux (F/F0 slope) at 10 µM; ROMK thallium flux, fluorescence ratio; stronger effect = lower value;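 active = Flux at 10 µM at least 3 SD below or above vehicle control mean in one or both replicates; inconclusive = no clear call, values can overlap the other calls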
Active calls of the source: *; ? = inconclusive; nt = no result given. This is a sample that favours compounds with a hit; in the whole collection about 1.9% have one here.

SMILES | b-catenin transl | MT stabilizer | ROMK mod | ROMK hit retest
CCCCn1c(=O)[nH]c(=O)c2c1nc(-c1ccc(C)c([N+](=O)[O-])c1)n2CC | -1 | 2 | 0.38 | nt
O=C1c2oc3ccc(F)cc3c(=O)c2C(c2cccc(O)c2)N1CCCN1CCOCC1 (configuration not stated) | -4 | 3 | -2.3* | 0.075
C/C(=N/NC(=O)CNc1ccc(Cl)cc1C)c1ccc(C)cc1 | 0 | 3 | 12* | 0.078
OCCOCCNc1ncnc2sc(-c3ccccc3)cc12 | nt | 3 | -1.8* | 0.064*
N#CCCN1CCCc2cc(N=Nc3ccc(C(F)(F)F)cc3)ccc21 | 0 | nt | nt | nt
C=C(C)CN(CC)c1nc(N)c(C#N)c(CC#N)c1C#N | 1 | 4 | -2.6* | 0.055*
CC(C)NC(=O)CSc1nc(N)c(-c2ccccc2)c(=O)[nH]1 | 0 | 4 | -0.7 | nt
CCC(c1nnnn1C(C)(C)CC)N(CCN1CCOCC1)Cc1cc2cc(C)ccc2[nH]c1=O (configuration not stated) | nt | 3 | -4.8* | ?
CCOc1ccccc1NC(=O)COC(=O)CC(NC(N)=O)c1ccc(Cl)cc1 (configuration not stated) | 0 | 2 | 0.33 | nt
CCOc1ccc(/C(C)=N/N2C(=O)C(CC(=O)Nc3ccc(OC)cc3[N+](=O)[O-])SC2=Nc2cccc(C)c2C)cc1 (configuration not stated) | 3 | 3 | -0.029 | nt
Cc1nc(-c2ccc(NC(=O)CC(C)C)cc2)cs1 | nt | 6 | 0.31 | nt
Cc1ccccc1Nc1nnc(SCC2CCCCO2)s1 (configuration not stated) | -2 | 3 | -0.032 | nt
CCOC(Cn1cc(C)c(=O)[nH]c1=O)OCC | -1 | 2 | -0.7 | nt
CCC[N+](CC#Cc1ccccc1)(CCC)CC(=O)c1ccc(Cl)cc1 | 0 | 3 | -3* | 0.063*
COc1ccc(-c2nnc(N3CCCCC3)c3ccccc23)cc1 | 1 | 2 | -0.72 | nt
Cc1cccn2c(=O)c3cc(C(=O)NC4CCCC4)c(=N)n(C4CCCC4)c3nc12 | nt | 2 | -2.6* | ?
O=c1[nH]c2ccccc2nc1C(F)(F)F | -1 | nt | nt | nt
CCCN1C(=O)/C(=C/c2c(NCCCOC(C)C)nc3c(C)cccn3c2=O)SC1=S | 3 | 2 | nt | 0.055*
O=S(=O)(/C(=C/c1ccc(C(F)(F)F)cc1)c1nc2ccccc2[nH]1)c1ccccc1 | 38 | 54 | -4.3* | 0.051*
O=C(NC1CC1)C1=C[C@@H](C2CCCCC2)C[C@@H](OCCCCO)O1 | 2 | 1 | nt | nt
O=C(O)CCCNC(=O)c1ccc(NC(=O)Cc2ccc(Cl)cc2)cc1 | 0 | 2 | -0.28 | nt
Cc1cc(C(=O)N2CCCC(C(=O)c3ccc4ccccc4c3)C2)n(C)n1 (configuration not stated) | 1 | 2 | 0.0065 | nt
N#Cc1ccccc1NC(=O)C1SC(=Nc2ccccc2)C(C(=O)Nc2ccc(Cl)cc2)=C1N (configuration not stated) | -2 | 4 | 0.98 | nt
Cc1ccc(CNC(=O)Cc2ccc(-n3cccc3)cc2)cc1 | -2 | 10 | 2.5 | nt
Cc1cccc(NC(=O)CSc2cc(C)c(C#N)c3nc4ccccc4n23)c1 | 1 | nt | nt | nt
SMILES | b-catenin transl | MT stabilizer | ROMK mod | ROMK hit retest
CCCC(=O)Nc1ccccc1Sc1ncnc2scc(-c3ccccc3)c12 | nt | 2 | -0.064 | nt
FC(F)(F)c1ccc(C2[C@H]3CN(CC4CCCCC4)[C@H](c4ccccc4)C34CC2(c2cccnc2)C4)cc1 (some centres not stated) | 0 | nt | nt | nt
CS(=O)(=O)N1CCc2cc(-c3csc(NC(=O)Cc4cccs4)n3)ccc21 | 2 | 5 | nt | 0.068*
C=CCOc1c(Br)cc(/C=N/O)cc1OCC | 0 | 5 | -3.8* | 0.057*
COc1cc(/C=C2\C(=O)N(c3ccc(NC(C)=O)cc3)N=C2c2ccccc2)ccc1O | -2 | 7 | -2.4 | nt
CCCNC(=O)c1ccc2snnc2c1 | 0 | 3 | 0.34 | nt
Cc1cc2nccc(-c3ccc(Cl)c([N+](=O)[O-])c3)n2n1 | -1 | 2 | -0.97 | nt
CCOC(=O)/C(C#N)=C/c1cc2ccccc2nc1Cl | nt | 2 | nt | nt
COc1cc(C(=O)Nc2cccc3cccnc23)cc(OC)c1OC | -1 | 2 | nt | nt
CCc1cc(-c2[nH]ncc2-c2ccc3c(c2)OCO3)c(O)cc1O | 0 | 4 | nt | nt
O=C(Nc1c2c(nc3ccccc13)CCCC2)c1cccc([N+](=O)[O-])c1 | 0 | 4 | -0.24 | nt
CC(=O)Cc1nsc(NC(=O)c2ccc(Br)o2)n1 | -1 | 1 | nt | nt
Cc1ccc(S(=O)(=O)Nc2nc3ccccc3s2)cc1 | nt | 2 | -0.019 | nt
CC(O)C(=O)NCCOCCOCCNC(=O)C(C)O (configuration not stated) | -1 | 4 | nt | nt
Cc1ccc(Nc2c(N)c(=O)oc3ccccc23)cc1 | 0 | 30* | nt | nt
N#C/C(=C/c1ccc(N2CCCCCC2)o1)c1ccc(F)cc1 | nt | 7 | nt | nt
CCN(CC)S(=O)(=O)c1ccc(N2CCOCC2)c(NS(=O)(=O)c2cc(C(C)(C)C)ccc2C)c1 | 3 | 2 | -1.4 | nt
O=C(CNC(=O)c1cccs1)N/N=C/c1ccco1 | -1 | 3 | 3.4* | 0.067*
Cc1nc(NCCOc2ccccc2)sc1C(=O)Nc1ccccc1 | 1 | nt | 0.59 | nt
Cc1cc(C(=O)CSc2nnnn2-c2ccc(O)cc2)c(C)n1Cc1ccc2c(c1)OCO2 | 1 | 2 | nt | ?
Cc1ccc(CSc2ncnc3ccccc23)cc1 | -1 | 4 | -0.024 | nt
Cc1ccc(NC(=O)c2ccc(=O)[nH]c2)cc1S(=O)(=O)N1CCCCC1 | -1 | nt | nt | nt
CCC(=O)NC(=S)NNC(=O)c1ccccc1[N+](=O)[O-] | 4 | 1 | 0.056 | nt
CCOc1ccc(NC2c3ccccc3C(=O)N2Cc2ccc3c(c2)OCO3)cc1 (configuration not stated) | nt | 6 | nt | nt
CCOC(=O)COc1cccc2c(=O)n(CC(=O)NCc3ccc(F)cc3)ccc12 | 74* | nt | 3.1* | 0.092
SMILES | b-catenin transl | MT stabilizer | ROMK mod | ROMK hit retest
O=C(N1CCN(c2ccccn2)CC1)C(Cl)(Cl)Cl | -1 | 3 | -0.47 | nt
O=c1[nH]c(CN2CCN(S(=O)(=O)c3cccs3)CC2)nc2c(Br)cc(Br)cc12 | 0 | 5 | 0.87 | nt
COc1cccc2c(SCC(=O)N/N=C/c3ccc(O)cc3O)cc(C)nc12 | -2 | 3 | 1.1 | nt
CNC(=S)N(Cc1ccccc1)Cc1cccnc1 | 2 | nt | -12* | 0.071
COc1ccc(/C=N/NC(=O)c2cccnc2)cc1CN1CCc2ccccc2C1 | 0 | nt | 1.3 | nt
COc1ccc(OC)c(C(=O)c2coc3ccc(OCC(=O)O)cc23)c1 | -1 | 2 | 2.8* | 0.07
O=C(N/N=C/c1cccc(Oc2ccccc2)c1)c1cccc(Br)c1 | 0 | 2 | nt | nt
COC(=O)c1ccc(/C=C(\C#N)C(=O)NC(C)c2ccccc2)cc1 (configuration not stated) | 0 | 5 | nt | 0.049*
COc1ccccc1CNCC(=O)Nc1cc(S(=O)(=O)N2CCCCCC2)ccc1Cl | 1 | nt | nt | 0.066*
CCOC(=O)N1CCN(C(=O)Nc2ccc3nc(C)sc3c2)CC1 | 0 | 4 | nt | nt
O=C(C1CCN(S(=O)(=O)c2ccccc2[N+](=O)[O-])CC1)N1CCOCC1 | 0 | 3 | 0.061 | nt
COCCCNc1ccc([N+](=O)[O-])cc1C(=O)Nc1cccc(C)n1 | -1 | 6 | -4.1* | 0.045*
CCCn1c(=O)c2c(C(F)(F)F)cc(-c3ccco3)nc2n(CCC)c1=O | -2 | 3 | 0.62 | nt
